Assay results taken from ChEMBL document CHEMBL1629415, “Biological evaluation of donor-acceptor aminonaphthoquinones as antitumor agents” (Eur J Med Chem, 2010).
Values after ≈ are worked out from the molar mass of the structure shown. Active and inactive are the calls of the source. No cut-off for these calls is given here.

Assays:
DU-145 = assay: Cytotoxicity against human DU145 cells after 48 hrs by MTT assay; type: functional, cell-based; conditions: DU-145, 48 h
Procedure, shortened: (§1)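 T24, DU145 and MCF7 grown in high-glucose DMEM with 10% fetal calf serum and penicillin/streptomycin. BALB/3T3 mouse fibroblasts grown in the same medium with 10% newborn calf serum. Cells seeded at 10 000/well for 24 h, then exposed 48 h at 37 C. MTT 0.5 mg/mL for 2 h, formazan dissolved in DMSO, read at 550 nm. EC50 is the concentration that lowers MTT reduction by 50% versus untreated control.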

MCF7 = assay: Cytotoxicity against human MCF7 cells after 48 hrs by MTT assay; type: functional, cell-based; conditions: MCF7, 48 h; procedure, shortened: as §1
T-24 [1] = assay: Cytotoxicity against human T24 cells after 48 hrs by MTT assay; type: functional, cell-based; conditions: T-24, 48 h; procedure, shortened: as §1
[2] = Lipophilicity, log P of the compound; type: physicochemical; conditions: octanol/water
BALB/3T3 = assay: Cytotoxicity against mouse BALB/3T3 cells after 48 hrs by MTT assay; type: cell-based; conditions: BALB/3T3, 48 h; procedure, shortened: as §1
T-24 [3] = assay: Induction of apoptosis in human T24 cells assessed as increase of caspase-3-mediated DEVDase activity at 1 ug/ml after 24 hrs; type: functional
Procedure, shortened: (§2)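 T24 cells exposed 6 or 24 h at 37 C, washed twice in PBS, lysed and centrifuged. Supernatant incubated with DEVD-AFC substrate, cleavage followed kinetically at room temperature (ex 380 nm, em 500 nm). Activity given as U/mg protein, protein by Lowry method with BSA standard.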

T-24 [4] = assay: Induction of apoptosis in human T24 cells assessed as increase of caspase-3-mediated DEVDase activity at 100 ug/ml after 6 hrs; type: functional; procedure, shortened: as §2
T-24 [5] = assay: Induction of apoptosis in human T24 cells assessed as increase of caspase-3-mediated DEVDase activity at 10 ug/ml after 6 hrs; type: functional; procedure, shortened: as §2
T-24 [6] = assay: Induction of apoptosis in human T24 cells assessed as increase of caspase-3-mediated DEVDase activity at 10 ug/ml after 24 hrs; type: functional; procedure, shortened: as §2
T-24 [7] = assay: Induction of apoptosis in human T24 cells assessed as increase of caspase-3-mediated DEVDase activity at 100 ug/ml after 24 hrs; type: functional; procedure, shortened: as §2
T-24 [8] = assay: Anticancer activity against human T24 cells assessed as decreased in intracellular ATP level after 6 hrs by ATPlite assay; type: functional, cell-based
Procedure, shortened: (§3)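 T24 cells in high-glucose DMEM with 10% FCS were exposed 6 h at 37 C to compound over a 1–100 range, alongside untreated controls. Intracellular ATP was measured by ATPlite luminescence kit. Groups were compared by one-way ANOVA with Bonferroni test.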

T-24 [9] = assay: Induction of apoptosis in human T24 cells assessed as increase of caspase-3-mediated DEVDase activity at 1 ug/ml after 6 hrs; type: functional; procedure, shortened: as §2
T-24 [10] = assay: Anticancer activity against human T24 cells assessed as inhibition of cell proliferation at 10 ug/ml after 10 days using crystal violet staining by clonogenic assay; type: functional
Procedure, shortened: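 T24 cells (500) seeded at single-cell density and left to adhere overnight. Compound exposure 24 h, then washed with warm PBS and regrown 10 days in fresh medium. Colonies stained with crystal violet to score clonogenic survival.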

T-24 [11] = assay: Anticancer activity against human T24 cells assessed as decreased in intracellular ATP level at 100 ug/ml after 6 hrs by ATPlite assay; type: functional, cell-based; procedure, shortened: as §3
T-24 [12] = assay: Induction of apoptosis in human T24 cells assessed as increase of caspase-3-mediated DEVDase activity at 5 ug/ml after 4 hrs; type: functional; conditions: in the assay text read “5 uM” for “5 ug/ml”
Procedure, shortened: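 Positive-control arm: T24 cells exposed to sanguinarine for 4 h. Lysate supernatant then assayed for DEVD-AFC cleavage kinetically at room temperature (ex 380/em 500 nm), expressed as U/mg protein.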

| logP ([2]; read-out: logP) | logP [2] | SMILES | EC50 (DU-145) | EC50 (MCF7) | EC50 (T-24 [1]) | EC50 (BALB/3T3) | Activity (T-24 [3]) | Activity (T-24 [4]) | Activity (T-24 [5]) | Activity (T-24 [6]) | Activity (T-24 [7]) | Activity (T-24 [8]) | Activity (T-24 [9]) | Activity (T-24 [10]) | Activity (T-24 [11]) | inhibition at 10 µg/mL (T-24 [10]; T-24, 240 h) | Activity (T-24 [12]) |
| --- | --- | --- | --- | --- | --- | --- | --- | --- | --- | --- | --- | --- | --- | --- | --- | --- | --- |
| 1.46 |  | COc1ccc(NC2=C(Cl)C(=O)c3ccccc3C2=O)cc1 | > 1000 µg/mL | > 1000 µg/mL | 438 µg/mL (≈ 1390 µM) | 13.7 µg/mL (≈ 43.7 µM) |  |  |  |  |  |  |  |  |  |  |  |
| 2.04 |  | Cc1ccccc1NC1=CC(=O)c2ccccc2C1=O | 7.7 µg/mL (≈ 29.2 µM) | 0.8 µg/mL (≈ 3.04 µM) | 7.7 µg/mL (≈ 29.2 µM) | 6.2 µg/mL (≈ 23.5 µM) |  |  |  |  |  |  |  |  |  |  |  |
| 2.08 |  | Cc1ccccc1NC1=C(Cl)C(=O)c2ccccc2C1=O | 25.8 µg/mL (≈ 86.7 µM) | 4.9 µg/mL (≈ 16.5 µM) | 9.3 µg/mL (≈ 31.2 µM) | 3.2 µg/mL (≈ 10.7 µM) |  |  |  |  |  |  |  |  |  |  |  |
| 2.34 |  | CN(C1=CC(=O)c2ccccc2C1=O)c1ccccc1 | 20.9 µg/mL (≈ 79.4 µM) | 7.8 µg/mL (≈ 29.6 µM) | 8.4 µg/mL (≈ 31.9 µM) | 43.3 µg/mL (≈ 164 µM) |  |  |  |  |  |  |  |  |  |  |  |
| 2.38 |  | CN(C1=C(Cl)C(=O)c2ccccc2C1=O)c1ccccc1 | 6.7 µg/mL (≈ 22.5 µM) | 1.2 µg/mL (≈ 4.03 µM) | 6 µg/mL (≈ 20.2 µM) | 0.8 µg/mL (≈ 2.69 µM) |  |  |  |  |  |  |  |  |  |  |  |
| 1.3 |  | COc1ccc(OC)c(NC2=CC(=O)c3ccccc3C2=O)c1 | 35.2 µg/mL (≈ 114 µM) | 1.2 µg/mL (≈ 3.88 µM) | 10.9 µg/mL (≈ 35.2 µM) | 11.5 µg/mL (≈ 37.2 µM) |  |  |  |  |  |  |  |  |  |  |  |
| 1.55 |  | O=C1C=C(Nc2ccccc2)C(=O)c2ccccc21 | 4 µg/mL (≈ 16 µM) | 2.6 µg/mL (≈ 10.4 µM) | 1.2 µg/mL (≈ 4.81 µM) | 0.2 µg/mL (≈ 0.802 µM) |  |  |  |  |  |  |  |  |  |  |  |
| 1.34 |  | COc1ccc(OC)c(NC2=C(Cl)C(=O)c3ccccc3C2=O)c1 | 6 µg/mL (≈ 17.5 µM) | 4.6 µg/mL (≈ 13.4 µM) | 2.4 µg/mL (≈ 6.98 µM) | 0.7 µg/mL (≈ 2.04 µM) |  |  |  |  |  |  |  |  |  |  |  |
|  |  | C[n+]1cc2c3c(ccc2c2ccc4cc5c(cc4c21)OCO5)OCO3 [SANGUINARIUM] |  |  |  |  |  |  |  |  |  |  |  |  |  |  | 639.2 U/mg |
|  | 1.59 | O=C1C(Cl)=C(Nc2ccccc2)C(=O)c2ccccc21 | 66.8 µg/mL (≈ 235 µM) | 6.3 µg/mL (≈ 22.2 µM) | 14.8 µg/mL (≈ 52.2 µM) | 9.1 µg/mL (≈ 32.1 µM) |  |  |  |  |  |  |  |  |  |  |  |

| SMILES | logP ([2]; read-out: logP) | logP [2] | EC50 (DU-145) | EC50 (MCF7) | EC50 (T-24 [1]) | EC50 (BALB/3T3) | Activity (T-24 [3]) | Activity (T-24 [4]) | Activity (T-24 [5]) | Activity (T-24 [6]) | Activity (T-24 [7]) | Activity (T-24 [8]) | Activity (T-24 [9]) | Activity (T-24 [10]) | Activity (T-24 [11]) | inhibition at 10 µg/mL (T-24 [10]; T-24, 240 h) | Activity (T-24 [12]) |
| --- | --- | --- | --- | --- | --- | --- | --- | --- | --- | --- | --- | --- | --- | --- | --- | --- | --- |
| O=C1C(Cl)=C(Nc2ccc(O)cc2)C(=O)c2ccccc21 | 1.2 |  | 1.9 µg/mL (≈ 6.34 µM) | 2.8 µg/mL (≈ 9.34 µM) | 0.6 µg/mL (≈ 2 µM) | 0.6 µg/mL (≈ 2 µM) |  |  |  |  |  |  |  |  |  |  |  |
| O=C1C=C(Nc2ccc(O)cc2)C(=O)c2ccccc21 | 1.16 |  | 0.9 µg/mL (≈ 3.39 µM) | 0.8 µg/mL (≈ 3.02 µM) | 2.3 µg/mL (≈ 8.67 µM) | 6 µg/mL (≈ 22.6 µM) | 5.1 U/mg | 3 U/mg | 2.7 U/mg | 4.9 U/mg | 4 U/mg | Dose-dependent effect | 6 U/mg | Active | Active |  |  |
| COc1ccc(NC2=CC(=O)c3ccccc3C2=O)cc1 | 1.43 |  | 7.6 µg/mL (≈ 27.2 µM) | 3.7 µg/mL (≈ 13.2 µM) | 8.1 µg/mL (≈ 29 µM) | 35.7 µg/mL (≈ 128 µM) | 5 U/mg | 3.4 U/mg | 5 U/mg | 4.5 U/mg | 3.4 U/mg | Dose-dependent effect | 5.9 U/mg |  | Active | 75% |  |
